The nature of series [1]: Distribution coefficient was determined. Type of series: physicochemical. The settings on record: octanol/water. An outline of the steps:
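Octanol and 0.1 M phosphate buffer at pH 7.4 were pre-saturated with each other by shaking for 16 h. About 5 mg of compound was dissolved in 10 mL buffer. A 5-mL portion was shaken with 5 mL octanol and centrifuged for 5 min. Absorbance of the aqueous phase at 280 nm was read before and after partitioning, diluted to 0.4–0.9. DC = (initial − final)/final, each × dilution factor; mean of two determinations.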

The test system of series [2] is Canis familiaris. The series can be described thus: In vivo determination of antiarrhythmic activity as the dose required for the production of 50% normal sinus beats in ouabain dog. Type of series: functional. The note with it: Canis lupus familiaris, Heart. Put shortly:
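Dogs with ouabain-induced arrhythmia received the agent by intravenous infusion at 500 µg/kg/min. ED50 is the cumulative administered dose (mg/kg) at which 50% of beats were normal sinus beats; number of animals given.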

Series [3] has as its system Canis familiaris. Put plainly: In vivo determination of antiarrhythmic activity as the dose required for the production of 80% normal sinus beats in Harris dog. Type of series: functional. The note with it: Canis lupus familiaris, Heart. Put shortly: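 Harris dog arrhythmia model with intravenous infusion at 150, 225 or 300 µg/kg/min depending on agent. Effective dose is the cumulative administered dose (mg/kg) giving 80% normal sinus beats; number of animals given.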

Series [4] is filed under the species Cavia porcellus. The series can be described thus: Dose required to convert acetylstrophanthidin-induced arrhythmia in guinea pig right atria to normal sinus rhythm (number of tissues converted to NSR/number of tissues tested=6/6). Type of series: functional.
Series [5] can be described thus: In vitro determination of human blood elimination half-life. The series is classed as ADME. The settings on record: whole blood.
Series [6] is filed under the species Cavia porcellus. The series can be described thus: Dose required to convert acetylstrophanthidin-induced arrhythmia in guinea pig right atria to normal sinus rhythm (number of tissues converted to NSR/number of tissues tested=4/4). Type of series: functional.
The species named for series [7] is Cavia porcellus. The series can be described thus: Dose required to convert acetylstrophanthidin-induced arrhythmia in guinea pig right atria to normal sinus rhythm (number of tissues converted to NSR/number of tissues tested=1/4). The series is classed as functional.
For series [8], the species on record is Cavia porcellus. Put plainly: Dose required to convert acetylstrophanthidin-induced arrhythmia in guinea pig right atria to normal sinus rhythm (number of tissues converted to NSR/number of tissues tested=3/3). The series is classed as functional.
The species named for series [9] is Cavia porcellus. The series can be described thus: Dose required to convert acetylstrophanthidin-induced arrhythmia in guinea pig right atria to normal sinus rhythm (number of tissues converted to NSR/number of tissues tested=3/4). The series is classed as functional.
The species entered for series [10] is Cavia porcellus. The series can be described thus: Dose required to convert acetylstrophanthidin-induced arrhythmia in guinea pig right atria to normal sinus rhythm (number of tissues converted to NSR/number of tissues tested=5/5). Type of series: functional.
The species named for series [11] is Cavia porcellus. Put plainly: Dose required to convert acetylstrophanthidin-induced arrhythmia in guinea pig right atria to normal sinus rhythm (number of tissues converted to NSR/number of tissues tested=3/5). Type of series: functional.
The species named for series [12] is Cavia porcellus. Put plainly: Dose required to convert acetylstrophanthidin-induced arrhythmia in guinea pig right atria to normal sinus rhythm (number of tissues converted to NSR/number of tissues tested=2/4). Type of series: functional.
Series [13] is filed under the species Cavia porcellus. The series can be described thus: Dose required to convert acetylstrophanthidin-induced arrhythmia in guinea pig right atria to normal sinus rhythm (number of tissues converted to NSR/number of tissues tested=8/8). The series is classed as functional.
For series [14], the species on record is Cavia porcellus. Put plainly: Dose required to convert acetylstrophanthidin-induced arrhythmia in guinea pig right atria to normal sinus rhythm (number of tissues converted to NSR/number of tissues tested=1/3). The series is classed as functional.
Series [15] can be described thus: In vitro determination of human blood elimination half-life; not determined because more than 90% of the drug was metabolized in min. The series is classed as ADME. The note with it: whole blood.

The text below walks through data of ChEMBL document CHEMBL1126777, “Mono- and bis(aminomethyl)phenylacetic acid esters as short-acting antiarrhythmic agents. 2” (J Med Chem, 1993).

A value given as a limit tells only on which side of the number the result lay.

For orientation: ED50 means the dose that gives a 50% effect, or the effect in half of the subjects. A higher ED50 goes with a need for a large dose. `CCN(CC)CC(=O)Nc1c(C)cccc1C` [LIDOCAINE]: the DC in series [1] worked out at 19.2. Moreover, the values for the ED50 in series [2] and in series [3] were 8.8 mg/kg and 37.5 mg/kg, respectively.

In general, half-life refers to the time needed for the level to fall by half in the phase considered. Low values mean fast loss, high ones slow loss. The compound `O=C(Cc1cc(CN2CCCC2)c(O)c(CN2CCCC2)c1)OCc1ccoc1` showed an ED in series [4] of 27.5 µg/mL. Further, the half-life in series [5] is 10.1 min.

In series [6], `O=C(Cc1cc(CN2CCCC2)c(O)c(CN2CCCC2)c1)OCc1ccc([N+](=O)[O-])cc1` came in with an ED of 5.2 µg/mL. The same compound had a half-life in series [5] of 6.2 min.

Turning to `O=C(Cc1cc(CN2CCCC2)c(O)c(CN2CCCC2)c1)OCC1CCCO1` (configuration not stated), the ED in series [7] is 40 µg/mL. Further, the half-life in series [5] was determined as 3.5 min.

With `O=C(Cc1ccc(O)c(CN2CCN(CC(=O)N3CCCC3)CC2)c1)OCC1COc2ccccc2O1` (configuration not stated), the DC in series [1] was determined as 7.1. This compound also registered an ED in series [6] of 22.5 µg/mL. Further, the half-life in [5] is < 1 min.

On to `COc1ccc2c(COC(=O)Cc3cc(CN4CCCC4)c(O)c(CN4CCCC4)c3)cc(=O)oc2c1`, for which the ED in [8] was 11.7 µg/mL.

As for `O=C(Cc1cc(CN2CCCC2)c(O)c(CN2CCCC2)c1)OCCOc1ccccc1`, the ED in series [6] stood at 16.2 µg/mL. In [5], this compound gave a half-life of 2.5 min.

Take `O=C(Cc1ccc(CN2CCCC2)cc1)OCC1COc2ccccc2O1` (configuration not stated): in [1], the DC turned out to be 22.1. Besides, in series [6], the ED was 10 µg/mL. Moreover, in series [5], the half-life is < 1 min.

For the compound `O=C(Cc1cc(CN2CCCC2)c(O)c(CN2CCCC2)c1)OCc1ccc2c(c1)OCO2`, in series [9], the ED stood at 10.7 µg/mL. In series [5], the half-life came to 9.2 min.

`O=C(Cc1cc(CN2CCCC2)c(O)c(CN2CCCC2)c1)OCc1c(F)c(F)c(F)c(F)c1F` gave an ED in [6] of 7.5 µg/mL. This compound returned a half-life in series [5] of 11 min.

As to `O=C(Cc1cc(CN2CCCC2)c(O)c(CN2CCCC2)c1)OCc1cccs1`, the DC in series [1] was 0.73. For the same compound, the values for the 50% effective dose (ED50) in series [2] and in series [3] were 3.8 mg/kg and 10.5 mg/kg, respectively. Also, in series [6], the ED amounted to 5.5 µg/mL. Also, in series [5], the half-life came out at 3.5 min.

As for `O=C(Cc1cc(CN2CCCC2)c(O)c(CN2CCCC2)c1)OCCc1ccccc1`, the ED in series [6] turned out to be 2.8 µg/mL. Besides, in series [5], the half-life is 16.8 min.

For the compound `O=C(Cc1cc(CN2CCCC2)c(O)c(CN2CCCC2)c1)OCC1COc2ccccc2O1` (configuration not stated), the DC in [1] came to 2.62. Moreover, the ED50 in series [2] is 4.8 mg/kg; in series [3], 14 mg/kg. The same compound had an ED in [10] of 7.3 µg/mL. This compound also registered a half-life in [5] of 7.1 min.

In series [6], `O=C(Cc1cc(CN2CCCC2)c(O)c(CN2CCCC2)c1)OCCc1cccs1` had an ED of 3 µg/mL. For the same compound, in series [5], the half-life was determined as 35.9 min.

As for `O=C(Cc1cc(CN2CCCC2)c(O)c(CN2CCCC2)c1)OCCN1C(=O)c2ccccc2C1=O`, the ED in series [11] stood at 23.3 µg/mL. The same compound returned a half-life in [5] of 3.8 min.

Turning to `O=C(Cc1cc(CN2CCCC2)c(O)c(CN2CCCC2)c1)OCC1CCc2ccccc2C1` (configuration not stated), in series [12], the ED worked out at 6 µg/mL. In series [5], the half-life worked out at 2.3 min.

As to `O=C(Cc1cccc(CN2CCCC2)c1)OCC1COc2ccccc2O1` (configuration not stated), the DC in [1] amounted to 39.5. For the same compound, in series [13], the ED turned out to be 6.9 µg/mL. Also, the half-life in [5] was < 1 min.

Compound `O=C(Cc1cc(CN2CCCC2)c(O)c(CN2CCCC2)c1)OCc1ccco1` had an ED in [10] of 29.4 µg/mL. The half-life in series [5] was 2.5 min.

`O=C(Cc1cc(CN2CCCC2)c(O)c(CN2CCCC2)c1)OCCc1ccsc1` displayed an ED in [6] of 6.2 µg/mL. In [5], this compound came in with a half-life of 34.8 min.

The compound `O=C(Cc1ccc(O)c(CN2CCC(N3CCCCC3)CC2)c1)OCC1COc2ccccc2O1` (configuration not stated) showed a DC in series [1] of 9.6. This compound also showed an ED in series [8] of 8.3 µg/mL. Also, the half-life in [5] is < 1 min.

With `CN1CCN(Cc2cc(CC(=O)OCC3COc4ccccc4O3)ccc2O)CC1` (configuration not stated), the DC in series [1] was determined as 24. Moreover, the ED in series [6] is 2.5 µg/mL.

`O=C(Cc1cc(CN2CCCC2)c(O)c(CN2CCCC2)c1)OCC1CCCCO1` (configuration not stated) registered an ED in series [14] of 20 µg/mL. Also, in [5], the half-life amounted to 3.3 min.

On to `O=C(Cc1ccc(O)c(CN2CCCC2)c1)OCC1COc2ccccc2O1` (configuration not stated), for which the half-life in series [15] is < 1 min. In addition, the DC in series [1] was found to be 36.3. In series [6], this compound gave an ED of 1.2 µg/mL.
